Test results from PMC2756285 (Biochemistry, 2009).
No end group written: not given here.

Key:
[1] = cited from earlier work
[2] = biological target: T1, rec-α5LG45 protein—heparin binding (Mus musculus, UniProt Q61001); assay: Peptide inhibition of heparin-binding to rec-α5LG45
T1 sequence (Q61001 3318-3718): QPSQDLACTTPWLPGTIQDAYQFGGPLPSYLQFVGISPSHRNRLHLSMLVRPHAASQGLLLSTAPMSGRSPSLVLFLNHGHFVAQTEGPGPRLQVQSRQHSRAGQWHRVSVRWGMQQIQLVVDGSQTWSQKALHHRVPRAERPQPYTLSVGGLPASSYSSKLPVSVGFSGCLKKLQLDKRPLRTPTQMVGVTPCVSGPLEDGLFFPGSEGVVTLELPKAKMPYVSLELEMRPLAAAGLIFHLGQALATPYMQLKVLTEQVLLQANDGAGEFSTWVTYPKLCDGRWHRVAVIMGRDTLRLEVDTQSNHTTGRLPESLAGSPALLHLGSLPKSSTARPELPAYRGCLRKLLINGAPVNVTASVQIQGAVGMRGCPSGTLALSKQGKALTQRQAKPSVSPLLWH
Procedure, shortened: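 Mouse laminin α5 LG45 fused to human IgG Fc, expressed in transfected 293T cells, purified on Protein A then heparin-Sepharose. The protein (3 µg), heparin-Sepharose beads (1 mg) and varying peptide amounts were incubated for 1 h at 4 °C in 70 µL of 10 mM Tris-HCl pH 7.4 with 100 mM NaCl. Beads were washed twice. Bound protein was detected by reducing 8% SDS-PAGE and anti-human Fc Western blot with ECL. Run in triplicate.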

cell attachment = conditions: cited from earlier work; for cell adhesion (AG73 and EF-1 together): synergetic interaction of syndecan and integrin α2β1
syndecans = conditions: membrane-associated proteoglycans; cited from earlier work
syndecan-1 = conditions: membrane-associated proteoglycan; cited from earlier work
syndecan-4 = conditions: cited from earlier work

Row | IC50 [2] | Substance | heparin-binding [1] | interaction with syndecans (syndecans) | further results
1 | – | GLIYYVAHQNQM [AG75] | heparin-binding | – | –
2 | 91.8 µM | GPLPSYLQFVGI-NH2 [A5G71, GPLPSYLQFVGI] | – | – | –
3 | 0.84 µM | KMPYVSLELEMR-NH2 [A5G94, KMPYVSLELEMR] | – | – | –
4 | 7 µM | LVLFLNHGHFVA-NH2 [A5G77, LVLFLNHGHFVA] | – | – | –
5 | – | DYATLQLQEGRLHFMFDLG [EF-1] | – | – | cell adhesion (AG73 and EF-1 together) (cell attachment): cooperate and induce cell adhesion
6 | 5.9 µM | AGQWHRVSVRWG-NH2 [A5G81, AGQWHRVSVRWG] | – | – | –
7 | – | KNSFMALYLSKG [A3G75] | heparin-binding sequence | interact with syndecans | –
8 | – | RKRLQVQLSIRT [AG73] | the strongest heparin-binding peptide | interact with syndecans | cell adhesion (AG73 and EF-1 together) (cell attachment): cooperate and induce cell adhesion; syndecan-1 binding (syndecan-1): binds syndecan-1; heparin/heparan sulfate binding [1]: heparin/heparan sulfate binding
9 | – | TLFLAHGRLVFM [A4G82] | exhibited heparin- and syndecan-4-binding | interact with syndecans | cell attachment activity (cell attachment): cell attachment activity; syndecan-4-binding (syndecan-4): exhibited heparin- and syndecan-4-binding
